Laboratory results reported in ChEMBL document CHEMBL4177604, “Binding of triazole-linked galactosyl arylsulfonamides to galectin-3 affects Trypanosoma cruzi cell invasion” (Bioorg Med Chem, 2017).
Active and inactive are the calls of the source. No cut-off for these calls is given here.

Key:
Trypanosoma cruzi [1] = experiment: Trypanocidal activity against Trypanosoma cruzi Y trypomastigote assessed as effect on parasite viability at 31.25 to 250 uM after 48 hrs by resazurin-based assay; assay type: functional, organism-based
Method in brief: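 Culture-derived Y-strain trypomastigotes, 1 x 10^6 per well, in RPMI 1640 with 10% FBS containing compound (250 to 31,25 µM). Held 48 h at 37 °C, 5% CO2. Resazurin added for 6 h, then read at 570 and 600 nm. Viability from OD570 minus OD600, relative to untreated parasites.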

[2] = biological target: T1, Trans-sialidase (Trypanosoma cruzi) (UniProt Q26964); experiment: Inhibition of recombinant His-tagged Trypanosoma cruzi trans-sialidase N-terminal catalytic domain at 1 mM preincubated for 10 mins followed by MuNANA addition measured over 5 mins by fluorimetric assay relative to control
T1 sequence (whole entry): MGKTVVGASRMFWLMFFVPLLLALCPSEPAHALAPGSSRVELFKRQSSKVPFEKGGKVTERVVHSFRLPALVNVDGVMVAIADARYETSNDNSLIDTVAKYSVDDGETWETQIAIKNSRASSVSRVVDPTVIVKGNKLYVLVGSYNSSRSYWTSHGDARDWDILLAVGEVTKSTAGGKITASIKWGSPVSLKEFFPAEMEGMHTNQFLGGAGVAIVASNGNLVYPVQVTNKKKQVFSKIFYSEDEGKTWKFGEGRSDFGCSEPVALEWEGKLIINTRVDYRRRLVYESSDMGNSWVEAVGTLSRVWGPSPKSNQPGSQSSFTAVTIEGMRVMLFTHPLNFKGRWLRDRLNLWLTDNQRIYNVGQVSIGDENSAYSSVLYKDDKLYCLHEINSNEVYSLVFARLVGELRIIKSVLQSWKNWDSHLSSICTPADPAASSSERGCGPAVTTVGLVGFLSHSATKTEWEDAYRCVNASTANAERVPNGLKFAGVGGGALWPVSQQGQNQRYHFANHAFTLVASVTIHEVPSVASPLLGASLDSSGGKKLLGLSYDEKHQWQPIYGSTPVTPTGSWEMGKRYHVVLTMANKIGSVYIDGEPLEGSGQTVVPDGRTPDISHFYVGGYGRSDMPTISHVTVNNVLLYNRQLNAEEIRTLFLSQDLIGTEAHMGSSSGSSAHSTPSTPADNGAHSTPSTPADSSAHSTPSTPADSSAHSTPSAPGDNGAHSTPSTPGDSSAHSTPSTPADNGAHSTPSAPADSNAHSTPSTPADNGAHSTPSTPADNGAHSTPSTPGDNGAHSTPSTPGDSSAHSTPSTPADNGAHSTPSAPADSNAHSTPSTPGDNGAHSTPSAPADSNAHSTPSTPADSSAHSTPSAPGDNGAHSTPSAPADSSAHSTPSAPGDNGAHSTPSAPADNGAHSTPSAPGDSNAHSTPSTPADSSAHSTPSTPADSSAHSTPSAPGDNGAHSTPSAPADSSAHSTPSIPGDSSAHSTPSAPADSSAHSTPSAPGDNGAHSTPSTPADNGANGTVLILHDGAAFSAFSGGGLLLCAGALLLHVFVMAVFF
Method in brief: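 Recombinant His-tagged 70 kDa trans-sialidase, truncated to the catalytic N-terminal domain, in phosphate buffer pH 7. Preincubated with inhibitor at 1.0 mM final for 10 min at 26 °C. MuNANA added to 0.1 mM and released fluorescence followed over 5 min (ex 360/em 460 nm). Triplicate. %I = 100 × [1 − Vi/V0].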

Trypanosoma cruzi [3] = experiment: (§1) Antitrypanosomal activity against Trypanosoma cruzi Y trypomastigote infected in monkey LLCMK2 cells assessed as inhibition of cell invasion by trypanosoma by measuring infection index at 250 uM pretreated with cells for 30 mins followed by trypomastigote infection measured after 18 hrs by panoptic dye-based optical microscopic analysis (reference value: 68); assay type: functional
Method in brief: (§2)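 LLCMK2 cells adhered on coverslips, exposed to compound at 250 µM for 30 min, then infected with Y-strain trypomastigotes (1 x 10^5; 5 parasites per cell). Incubated 18 h at 37 °C, 5% CO2, then fixed, stained with panoptic dye and read by optical microscopy. Scored as % infected cells, mean amastigotes per cell, and infection index (% infected × mean parasites per cell). Triplicate.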

Trypanosoma cruzi [4] = experiment: as §1, with “LLC-MK2” for “LLCMK2”, “mean number of amastigote parasites per cells” for “infection index”, “analysis” for “analysis (reference value: 68)”; assay type: functional, organism-based; method in brief: as §2
LLC-MK2 = experiment: Cytotoxicity against monkey LLC-MK2 cells assessed as reduction in cell viability after 48 hrs by MTT assay; assay type: cell-based, Macaca mulatta; conditions: rhesus monkey, llc-mk2, 48 h
Method in brief: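 LLCMK2 cells, 1 x 10^4 per well, adhered overnight in RPMI 1640 with 10% FBS. Exposed to 500 to 67,5 µM compound in triplicate for 48 h at 37 °C, 5% CO2. MTT added for 4 h, formazan dissolved in DMSO, absorbance at 570 nm.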

Trypanosoma cruzi [5] = experiment: as §1, with “LLC-MK2” for “LLCMK2”, “infected […]” for “infection index”, “63%)” for “68)”; assay type: functional; set-up: scale not given: the % may be the effect or the level left; method in brief: as §2
Galectin-3 = Galectin-3 (Homo sapiens, UniProt P17931); experiment: Binding affinity to recombinant human galectin-3 expressed in Escherichia coli BL21 after 3 hrs
Galectin-3, sequence (P17931 whole entry): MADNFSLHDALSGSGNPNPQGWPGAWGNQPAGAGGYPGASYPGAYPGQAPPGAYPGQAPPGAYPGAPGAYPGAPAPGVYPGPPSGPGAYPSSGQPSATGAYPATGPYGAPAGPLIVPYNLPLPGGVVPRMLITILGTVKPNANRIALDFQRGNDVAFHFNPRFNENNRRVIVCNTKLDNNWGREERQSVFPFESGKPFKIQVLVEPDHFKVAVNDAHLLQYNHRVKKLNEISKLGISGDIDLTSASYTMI
Method in brief: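 Human galectin-3 expressed in E. coli BL21, purified on lactosyl-Sepharose, immobilized at 150 µg/mL (20 mM sodium acetate, pH 4.0, 16 h, 4 °C) on NHS-activated label-free biosensor. Compound dissolved in DMSO, diluted into PBS pH 7.4 with 1% or 2% DMSO, 0.09–400 µM, triplicate. Wavelength shift (pm) read over 3 h at 25 °C, blank-subtracted. EC50 from one-site binding fit.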

Trans-sialidase = biological target: T2, Trans-sialidase (Trypanosoma cruzi, UniProt Q26964); experiment: Inhibition of Trypanosoma cruzi trans-sialidase using Trifluoromethylumbelliferyl alpha-sialoside as substrate by UV/visible spectrophotometer
T2 sequence (Q26964 whole entry): T1 sequence (whole entry)

| Structure (SMILES) | inhibition [2] [%] | Activity (Galectin-3) | EC50 (Galectin-3) [µM] | IC50 (Trans-sialidase) [µM] | Activity (Trypanosoma cruzi [1]) | Activity_index (Trypanosoma cruzi [3]) | Activity (Trypanosoma cruzi [4]) | Activity (LLC-MK2) | Activity (Trypanosoma cruzi [5]) |
| --- | --- | --- | --- | --- | --- | --- | --- | --- | --- |
| CO[C@@H]1O[C@H](CO)[C@H](O)[C@H](OCc2cn(-c3ccc(S(=O)(=O)Nc4nccc(C)n4)cc3)nn2)[C@H]1O | 4.5 to 16 |  |  |  | inactive | 28 - 44 | Active | Non-Toxic | 47 - 54% |
| COc1cc(NS(=O)(=O)c2ccc(-n3cc(CO[C@H]4[C@@H](O)[C@@H](CO)O[C@@H](OC)[C@@H]4O)nn3)cc2)nc(OC)n1 | 4.5 to 16 | Dose-dependent effect | 18.3 |  | inactive | 20 | Active | Non-Toxic | 38% |
| CO[C@@H]1O[C@H](CO)[C@H](O)[C@H](OCc2cn(-c3ccc(S(=O)(=O)NC(C)=O)cc3)nn2)[C@H]1O | 88 | Dose-dependent effect | 205 |  | inactive | 28 - 44 | Active | Non-Toxic | 47 - 54% |
| CO[C@@H]1O[C@H](CO)[C@H](O)[C@H](OCc2cn(-c3ccc(S(=O)(=O)Nc4cc(C)on4)cc3)nn2)[C@H]1O | 4.5 to 16 | Dose-dependent effect | 17.2 |  | inactive | 20 | Active | Non-Toxic | 41% |
| CO[C@@H]1O[C@H](CO)[C@H](O)[C@H](OCc2cn(-c3ccc(S(N)(=O)=O)cc3)nn2)[C@H]1O | 4.5 to 16 | Dose-dependent effect | 40.7 |  | inactive | 28 - 44 | Active | Non-Toxic | 47 - 54% |

The next lines start with results.

| inhibition [2] [%] | Activity (Galectin-3) | EC50 (Galectin-3) [µM] | IC50 (Trans-sialidase) [µM] | Structure (SMILES) | Activity (Trypanosoma cruzi [1]) | Activity_index (Trypanosoma cruzi [3]) | Activity (Trypanosoma cruzi [4]) | Activity (LLC-MK2) | Activity (Trypanosoma cruzi [5]) |
| --- | --- | --- | --- | --- | --- | --- | --- | --- | --- |
|  |  |  | 0.6 | Cc1ccc(S(=O)(=O)N2c3ccccc3C(=O)/C(=C/c3ccc(O)c(O)c3)C2c2ccc(O)c(O)c2)cc1 (stereo not drawn) |  |  |  |  |  |
| 4.5 to 16 |  |  |  | CO[C@@H]1O[C@H](CO)[C@H](O)[C@H](OCc2cn(-c3ccc(S(=O)(=O)Nc4ccccn4)cc3)nn2)[C@H]1O | inactive | 28 - 44 | Active | Non-Toxic | 47 - 54% |
| 4.5 to 16 | Dose-dependent effect | 67.7 |  | CO[C@@H]1O[C@H](CO)[C@H](O)[C@H](OCc2cn(-c3ccc(S(=O)(=O)Nc4nc(C)cc(C)n4)cc3)nn2)[C@H]1O | inactive | 28 - 44 | Active | Non-Toxic | 47 - 54% |
